Among the data in ChEMBL document CHEMBL1811915, “Discovery of new chromone containing sulfonamides as potent inhibitors of bovine cytosolic carbonic anhydrase” (Bioorg Med Chem, 2011) are Ki, inhibition and IC50 values, retold here.

A short description of experiment [1]: Inhibition of bovine carbonic anhydrase assessed as formation of p-nitrophenol from p-nitrophenyl acetate substrate after 30 mins by spectrophotometric method. Also on record: species or system Bos taurus. The essentials:
(§1)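 Bovine cytosolic CA (CA-I plus CA-II mix, 98.9% pure), 0.35 U/well, in 50 mM Tris–sulfate pH 7.6 with 0.1 mM ZnCl₂. Compound in DMSO is pre-incubated with enzyme for 10 min at 25 °C and pre-read at 348 nm. p-Nitrophenyl acetate is added to 0.6 mM final, then read at 348 nm after 30 min at 25 °C. Percent inhibition is relative to DMSO control; mean of three independent experiments ± sem.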

The species named for experiment [2] is Bos taurus. Nature of the experiment: Inhibition of bovine carbonic anhydrase assessed as formation of p-nitrophenol from p-nitrophenyl acetate substrate at 0.5 mM after 30 mins by spectrophotometric method. The gist of the method:
as §1

`NS(=O)(=O)C(F)(F)F` [TRIFLUOROMETHANESULFONAMIDE]: in experiment [1], the Ki (in general, a measure of affinity in units of concentration, obtained from inhibition or displacement) came out at 0.002 µM.

On to `CCOC1Oc2ccccc2C(=O)/C1=C\Nc1ccc(S(N)(=O)=O)cc1` (centres undefined), for which the inhibition (in general, the percentage by which the read-out fell short of the control) in experiment [2] is 64%. The IC50 in experiment [1] is 19.21 µmol.

As for `CCOC1Oc2c(Br)cc(Br)cc2C(=O)/C1=C\Nc1cccc(S(N)(=O)=O)c1` (centres undefined), the inhibition in experiment [2] is 61.2%. Also, the IC50 in experiment [1] turned out to be 29.12 µmol.

On to `CCOC1Oc2ccccc2C(=O)/C1=C\Nc1cccc(S(N)(=O)=O)c1` (centres undefined), for which the inhibition in experiment [2] worked out at 67.6%. The IC50 in experiment [1] is 17.72 µmol.

In the case of `CCOC1Oc2ccc(CC)cc2C(=O)/C1=C\Nc1cccc(S(N)(=O)=O)c1` (centres undefined), the inhibition in experiment [2] is 65.3%. In addition, the IC50 in experiment [1] came to 11.71 µmol.

On to `CCOC1Oc2c(Br)cc(Br)cc2C(=O)/C1=C\Nc1ccc(S(N)(=O)=O)cc1` (centres undefined), for which the inhibition in experiment [2] is 67.3%. Moreover, the IC50 in experiment [1] was determined as 21.12 µmol.

On to `CC(=O)Nc1nnc(S(N)(=O)=O)s1` [ACETAZOLAMIDE], for which the inhibition in experiment [2] was determined as 91.3%. For the same compound, the IC50 in experiment [1] is 1.13 µmol.

Take `CCOC1Oc2ccc(F)cc2C(=O)/C1=C\Nc1ccc(S(N)(=O)=O)cc1` (centres undefined): the inhibition in experiment [2] was 71.2%. Further, the IC50 in experiment [1] is 4.31 µmol.

Regarding `CCOC1Oc2ccc(F)cc2C(=O)/C1=C\Nc1cccc(S(N)(=O)=O)c1` (centres undefined), the inhibition in experiment [2] turned out to be 66.8%. Moreover, the IC50 in experiment [1] was 11.37 µmol.

On to `CCOC1Oc2ccc(Br)cc2C(=O)/C1=C\Nc1ccc(S(N)(=O)=O)cc1` (centres undefined), for which the inhibition in experiment [2] is 65.2%. The IC50 in experiment [1] amounted to 16.12 µmol.

In the case of `CCOC1Oc2ccc(Br)cc2C(=O)/C1=C\Nc1cccc(S(N)(=O)=O)c1` (centres undefined), the inhibition in experiment [2] is 68.8%. Moreover, the IC50 in experiment [1] is 18.27 µmol.

Regarding `CCOC1Oc2ccc(CC)cc2C(=O)/C1=C\Nc1ccc(S(N)(=O)=O)cc1` (centres undefined), the inhibition in experiment [2] is 69.7%. In addition, in experiment [1], the IC50 is 16.63 µmol.

On to `CS(N)(=O)=O` [METHANESULFONAMIDE], for which, in experiment [1], the Ki stood at 100 µM.
